# Active and inactive are the calls of the source.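 The calls were made as follows: active = IC50 of 10 microM or lower; inactive = the rest.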
# Target: Transitional endoplasmic reticulum ATPase (Homo sapiens) (UniProt P55072)
# Assay: inhibition of purified VCP ATP hydrolysis – biochemical, dose response (AID 463184)
# Details: purified p97 ATPase, Kinase-Glo luminescence
# Procedure, shortened: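 System – human p97 ATPase · Reagent – ATP substrate, added from 500 µM stock · Times – Compound–enzyme 10 min at RT, ATP hydrolysis 30 min, 37 °C · Signal – Kinase-Glo Plus luminescence measuring leftover ATP · Measure – IC50 from hyperbolic fit of percent remaining enzyme activity · Benchmarks – DMSO wells and no-enzyme wells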
# Sequence of Transitional endoplasmic reticulum ATPase (Homo sapiens) (P55072 whole entry, looked up): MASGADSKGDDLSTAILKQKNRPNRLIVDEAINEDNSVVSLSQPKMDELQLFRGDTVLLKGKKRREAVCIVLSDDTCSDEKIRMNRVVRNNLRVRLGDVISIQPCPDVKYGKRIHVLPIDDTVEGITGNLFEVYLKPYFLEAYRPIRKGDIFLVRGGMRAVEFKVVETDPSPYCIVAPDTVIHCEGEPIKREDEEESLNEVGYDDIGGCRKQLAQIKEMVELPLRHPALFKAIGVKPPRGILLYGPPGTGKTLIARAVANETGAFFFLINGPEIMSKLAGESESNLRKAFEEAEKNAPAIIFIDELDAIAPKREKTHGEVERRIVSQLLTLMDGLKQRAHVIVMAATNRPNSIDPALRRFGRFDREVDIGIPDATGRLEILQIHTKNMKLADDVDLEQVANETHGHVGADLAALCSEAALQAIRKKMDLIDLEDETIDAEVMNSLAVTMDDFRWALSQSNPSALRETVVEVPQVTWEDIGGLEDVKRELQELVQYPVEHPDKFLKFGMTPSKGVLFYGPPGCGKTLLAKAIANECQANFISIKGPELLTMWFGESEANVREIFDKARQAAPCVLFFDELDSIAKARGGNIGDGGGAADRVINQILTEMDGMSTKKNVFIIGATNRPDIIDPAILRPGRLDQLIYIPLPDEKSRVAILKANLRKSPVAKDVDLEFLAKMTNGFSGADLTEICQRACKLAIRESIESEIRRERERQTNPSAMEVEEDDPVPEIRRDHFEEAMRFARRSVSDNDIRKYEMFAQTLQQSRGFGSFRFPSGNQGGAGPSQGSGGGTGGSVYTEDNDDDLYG
row,Compound,IC50
1,N#C/C(=C(\O)COC(=O)C1COc2ccccc2O1)c1nc2ccccc2[nH]1 (stereo not drawn),inactive
2,FC(F)(F)c1cc(CNc2nc(NCc3ccccc3)c3ccccc3n2)ccc1Cl,4.7 µM
3,Nc1nc(CCl)nc(Nc2ccc(Cl)c(Cl)c2)n1,inactive
4,N#C/C(=C(\O)COC(=O)CCC(=O)c1ccc2c(c1)OCCO2)c1nc2ccccc2[nH]1,10 µM
5,CCc1nc2ccccc2n1CC(=O)OC/C(O)=C(/C#N)c1nc2ccccc2[nH]1,inactive
6,N#C/C(=C(\O)COC(=O)CNc1ccc(C(F)(F)F)cc1[N+](=O)[O-])c1nc2ccccc2[nH]1,inactive
7,COc1cccc(CNc2nc(NCc3ccccc3)c3ccccc3n2)c1,4.5 µM
8,Cc1c(Cl)cccc1Nc1nc(N)nc(CCl)n1,inactive
9,Nc1nc(CCl)nc(N(c2ccccc2)c2ccccc2)n1,inactive
10,CC(C)c1ccc(Nc2nc(N)nc(CCl)n2)cc1,inactive
11,Brc1ccc(CNc2nc(NCc3ccccc3)c3ccccc3n2)cc1,4.3 µM
12,Nc1nc(CCl)nc(Nc2ccc(Oc3ccccc3)cc2)n1,inactive
13,Clc1ccccc1CNc1nc(NCc2ccccc2)c2ccccc2n1,5.3 µM

# The next lines start with the values.
row,IC50,Compound
1,2.3 µM,Cc1cccc(CNc2nc(NCc3ccccc3)c3ccccc3n2)c1
2,3 µM,COc1ccc(CNc2nc(NCc3ccccc3)c3ccccc3n2)cc1
3,3 µM,Cc1ccc(CNc2nc(NCc3ccccc3)c3ccccc3n2)cc1
4,2.6 µM,Fc1ccc(CNc2nc(NCc3ccccc3)c3ccccc3n2)cc1
5,3.1 µM,Fc1cccc(CNc2nc(NCc3ccccc3)c3ccccc3n2)c1
6,1.6 µM,c1ccc(CNc2nc(NCc3ccccc3)c3ccccc3n2)cc1
7,2.7 µM,Clc1cccc(CNc2nc(NCc3ccccc3)c3ccccc3n2)c1
8,2.9 µM,Fc1ccccc1CNc1nc(NCc2ccccc2)c2ccccc2n1
9,2.6 µM,FC(F)(F)c1ccc(CNc2nc(NCc3ccccc3)c3ccccc3n2)cc1
10,3.7 µM,Brc1cccc(CNc2nc(NCc3ccccc3)c3ccccc3n2)c1
11,3.6 µM,COc1ccccc1CNc1nc(NCc2ccccc2)c2ccccc2n1
12,2.7 µM,Cc1ccccc1CNc1nc(NCc2ccccc2)c2ccccc2n1
13,3.1 µM,Clc1ccc(CNc2nc(NCc3ccccc3)c3ccccc3n2)cc1
14,3 µM,Clc1ccc(CNc2nc(NCc3ccccc3)c3ccccc3n2)cc1Cl
15,2 µM,Brc1ccccc1CNc1nc(NCc2ccccc2)c2ccccc2n1

# — PubChem BioAssay AID463184 (Molecular Libraries Program, Specialized Chemistry Center, …, 2010)
